Results reported in ChEMBL document CHEMBL4665656, “Toxicity, bioactivity, release of HS in vivo and pharmaco-kinetics of HS-donors with thiophosphamide structure” (Eur J Med Chem, 2019).
Activity calls are given as the source filed them. No cut-off for these calls is given here.

Legend:
RAW264.7 [1] = test: Anti-inflammatory activity in mouse RAW264.7 cells assessed as inhibition of LPS-induced NO production preincubated for 4 hr followed by LPS addition and measured after 24 hrs relative to control; type: functional, cell-based; settings: dose 100.0 µM, time 28.0 hrs
In short: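 RAW264.7 cells exposed to LPS 1 µg/mL with compound (20 and 100 µM) for 24 h. Nitrite in medium measured by Griess reagent, […], against a sodium nitrite standard curve (0–100 µM). Four parallel groups, mean ± SD.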

[2] = Induction of H2S generation assessed as Cmax at 150 uM incubated at 37 degC and pH 5 by fluorescence spectrophotometry; type: functional
In short: (§1)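 Donor at 150 µM final, mixed with 200 µM sulfonyl-azide fluorescent probe in buffer/acetonitrile (1:9) at set pH. Cuvette held in a water bath at 22 °C or 37 °C, with fluorescence read three times at intervals. H2S was quantified from a Na2S standard curve (0–200 µM, probe 200 µM).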

[3] = Induction of H2S generation assessed as half life at 150 uM incubated at 22 degC and pH 7.4 by fluorescence spectrophotometry; type: functional; in short: as §1
[4] = Kinetic Solubility of compound; type: physicochemical
[5] = Induction of H2S generation assessed as half life at 150 uM incubated at 22 degC and pH 5 by fluorescence spectrophotometry; type: functional; in short: as §1
HeLa = test: Cytotoxicity in human HeLa cells assessed as growth inhibition incubated for 24 hrs by MTT assay; type: functional, cell-based
In short: (§2)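 Cells were grown in RPMI 1640 with 10% FBS at 37 °C and 10% CO2, seeded at 6×10^3 cells/well. Exposure was 24 h, with viability by MTT, in triplicate cultures. IC50 was reported as mean ± SD.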

[6] = Cytotoxicity against mouse RAW264.7 cells assessed as cell viability at 20 to 100 microM after 24 hrs by MTT assay; type: cell-based; settings: dose 20-100 µM, read-out: Activity
In short: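 RAW264.7 macrophages in high-glucose DMEM with 10% heat-inactivated FBS, 37 °C, 5% CO2. LPS 1 µg/mL with or without compound (20 and 100 µM) for 24 h. Then MTT 4 h, formazan dissolved in DMSO, A570, expressed as % of control.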

[7] = Cytotoxicity against rat H9C2 cells assessed as cell viability at 100 uM measured after 24 hrs by MTT assay; type: cell-based; settings: read-out: Activity
[8] = Induction of H2S generation assessed as Cmax at 150 uM incubated at 22 degC and pH 7.4 by fluorescence spectrophotometry; type: functional; in short: as §1
[9] = Induction of H2S generation assessed as half life at 150 uM incubated at 37 degC and pH 7.4 by fluorescence spectrophotometry; type: functional; in short: as §1
[10] = Induction of H2S generation assessed as Cmax Induction of H2S generation assessed as Cmax at 150 uM incubated at 37 degC and pH 7.4 by fluorescence spectrophotometry; type: functional; in short: as §1
[11] = Induction of H2S generation assessed as half life at 150 uM incubated at 22 degC and pH 8 by fluorescence spectrophotometry; type: functional; in short: as §1
[12] = Induction of H2S generation assessed as Cmax Induction of H2S generation assessed as Cmax at 150 uM incubated at 37 degC and pH 8 by fluorescence spectrophotometry; type: functional; in short: as §1
[13] = Induction of H2S generation assessed as Cmax at 150 uM incubated at 37 degC and pH 1.2 by fluorescence spectrophotometry; type: functional; in short: as §1
HT-29 = test: Cytotoxicity in human HT-29 cells assessed as growth inhibition incubated for 24 hrs by MTT assay; type: functional, cell-based; settings: HT-29, 24 h; in short: as §2
[14] = Induction of H2S generation assessed as Cmax at 150 uM incubated at 22 degC and pH 1.2 by fluorescence spectrophotometry; type: functional; in short: as §1
[15] = Induction of H2S generation assessed as Cmax at 150 uM incubated at 22 degC and pH 8 by fluorescence spectrophotometry; type: functional; in short: as §1
[16] = Induction of H2S generation assessed as half life at 150 uM incubated at 22 degC and pH 1.2 by fluorescence spectrophotometry; type: functional; in short: as §1
[17] = Induction of H2S generation assessed as half life at 150 uM incubated at 37 degC and pH 5 by fluorescence spectrophotometry; type: functional; in short: as §1
[18] = Induction of H2S generation assessed as half life at 150 uM incubated at 37 degC and pH 1.2 by fluorescence spectrophotometry; type: functional; in short: as §1
RAW264.7 [19] = test: Anti-inflammatory activity in mouse RAW264.7 cells assessed as inhibition of LPS-induced IL-10 production at 20 uM preincubated for 4 hr followed by LPS addition and measured after 24 hrs; type: functional, cell-based
In short: (§3)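 RAW264.7 cells given LPS 1 µg/mL with compound for 24 h, then lysed in RIPA and centrifuged. Protein was set to 0.1 mg/mL by BCA and mouse cytokine levels measured by sandwich ELISA kit. Four parallel groups, mean ± SD.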

A549 = test: Cytotoxicity in human A549 cells assessed as growth inhibition incubated for 24 hrs by MTT assay; type: functional, cell-based; settings: A549, 24 h; in short: as §2
MCF7 = test: Cytotoxicity in human MCF-7 cells assessed as growth inhibition incubated for 24 hrs by MTT assay; type: functional, cell-based; settings: MCF7, 24 h; in short: as §2
HepG2 = test: Cytotoxicity in human HePG2 cells assessed as growth inhibition incubated for 24 hrs by MTT assay; type: functional, cell-based; settings: HepG2, 24 h; in short: as §2
RAW264.7 [20] = test: Anti-inflammatory activity in mouse RAW264.7 cells assessed as inhibition of LPS-induced TNFalpha production at 20 uM preincubated for 4 hr followed by LPS addition and measured after 24 hrs relative to control; type: functional, cell-based; in short: as §3
[21] = Induction of H2S generation assessed as half life at 150 uM incubated at 37 degC and pH 8 by fluorescence spectrophotometry; type: functional; in short: as §1
[22] = Solubility of compound in water; type: physicochemical; settings: buffer
WI-38 = test: Cytotoxicity in human W138 cells assessed as growth inhibition incubated for 24 hrs by MTT assay; type: cell-based; settings: WI-38, 24 h; in short: as §2

Structure (SMILES): O=C([O-])CNP([O-])(=S)c1ccccc1.[Li+].[Li+] (stereo not drawn)
- Activity (RAW264.7 [1]): Dose-dependent effect
- Cmax [2]: 103 µM
- T1/2 [3]: 4.93 min
- Kinetic_solubility [4]: Soluble
- T1/2 [5]: 3.19 min
- IC50 (HeLa): 913 µM
- viability at 24 h [6]: 70%
- viability at 24 h, 100 µM [7]: > 90%
- Cmax [8]: 99.5 µM
- T1/2 [9]: 3.66 min
- Cmax [10]: 102 µM
- T1/2 [11]: 6.44 min
- Cmax [12]: 101 µM
- Cmax [13]: 103 µM
- IC50 (HT-29): 912 µM
- Cmax [14]: 101 µM
- Cmax [15]: 99.4 µM
- T1/2 [16]: 2.94 min
- T1/2 [17]: 2.41 min
- T1/2 [18]: 2.17 min
- Activity (RAW264.7 [19]): Active
- IC50 (A549): 378 µM
- IC50 (MCF7): 876 µM
- IC50 (HepG2): 771 µM
- Activity (RAW264.7 [20]): Active
- T1/2 [21]: 5.57 min
- solubility [22]: Soluble
- IC50 (WI-38): 508 µM
